Bioassay records: PubChem BioAssay, Johns Hopkins Ion Channel Center
KCNQ1 inh: inhibitors of human KCNQ1 potassium channel; P51787; CHO-K1 KCNQ1, FluxOR thallium flux fluorescence; stronger effect = higher value; B-score at 10 µM; 310,000 compounds, 1.3% hits; AID 2642;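 active means compounds whose thallium flux B-score, printed positive for inhibition, exceeds three library SD while starting fluorescence stays within three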;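 further: channel opened by potassium depolarization with thallium stimulus after 20 min compound exposure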
KCNK9 inh: blocks the human KCNK9 two-pore domain potassium channel. Q9NPC2. HEK293 KCNK9, FluxOR thallium flux fluorescence; stronger effect = lower value. B-score at 10 µM. 310,000 compounds, 1.2% hits. AID 488922;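 active means ratio B-score over 3 SD below the library mean, with starting fluorescence within 5 SD of its mean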;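 further: negative B-score means less thallium flux so channel inhibition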
Target sequence (Q9NPC2 whole entry, looked up, the tested form may be a part): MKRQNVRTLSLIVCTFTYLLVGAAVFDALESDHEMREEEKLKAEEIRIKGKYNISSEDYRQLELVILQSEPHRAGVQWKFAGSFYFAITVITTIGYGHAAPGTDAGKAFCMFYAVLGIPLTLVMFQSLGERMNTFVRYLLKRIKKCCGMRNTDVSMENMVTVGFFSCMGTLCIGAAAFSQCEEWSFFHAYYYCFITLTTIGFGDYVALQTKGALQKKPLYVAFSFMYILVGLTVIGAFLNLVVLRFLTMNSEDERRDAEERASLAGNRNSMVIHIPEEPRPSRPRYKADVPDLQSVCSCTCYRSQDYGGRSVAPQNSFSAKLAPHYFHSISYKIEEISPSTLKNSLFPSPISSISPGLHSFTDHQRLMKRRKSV
KCNK3 inh: human KCNK3 channel inhibition, primary screen. O14649. CHO-KCNK3 thallium flux, FluxOR fluorescence; stronger effect = lower value. B-score at 10 µM. 340,000 compounds, 0.84% hits;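 active means B-score under library mean minus 4 SD, starting fluorescence ratio at most library mean plus 5 SD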;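 further: more negative B-score means stronger inhibition of thallium flux through KCNK3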
hERG protect: hERG (human) protection from proarrhythmic block; Q12809; CHO-hERG, FluxOR thallium flux, dofetilide IC70 present; activation (rescue from dofetilide block), less the hit threshold, % at 10 µM; 310,000 compounds, 0.51% hits;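 active means activation above the mean of controls blocked by dofetilide plus 5 SD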;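 further: thallium influx through hERG after potassium depolarization seen as dye fluorescence rise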
KCNQ1 act: potentiators or activators of human KCNQ1 potassium channel; P51787; CHO-K1 KCNQ1, thallium flux FluxOR fluorescence; stronger effect = higher value; B-score at 10 µM; 310,000 compounds, 0.35% hits; AID 2648;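 active means fluorescence ratio B-score, a plate-corrected score, at least three library SD, with initial intensity B-score within 5 SD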
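System: CHO-K1 cells stably expressing KCNQ1 / Medium: assay buffer for compound exposure, DMSO matched across wells / Reagent: thallium- and potassium-containing depolarizing buffer / Compound: one concentration, matched DMSO / Incubation: 20 min compound pretreatment at room temperature / Measured by: kinetic FluxOR fluorescence, 10 s baseline plus 110 s post-stimulus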
Kir21 block: Kir2.1 (mouse) channel inhibition; 310,000 compounds, 0.85% hits; HEK293-Kir2.1, FluxOR thallium flux fluorescence; stronger effect = lower value; B-score at 10 µM; AID 1672; P35561;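 active means fluorescence ratio B-score at or below minus 3 SD of library scores, with starting-brightness B-score within 2 SD, cut at about -4.2 in these data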;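 further: channel flux triggered by added potassium and thallium sulfate stimulus; B-score of peak minus minimum fluorescence over baseline after thallium stimulus; more negative B-score means stronger Kir2.1 block with less thallium influx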
Target sequence (P35561 whole entry, looked up): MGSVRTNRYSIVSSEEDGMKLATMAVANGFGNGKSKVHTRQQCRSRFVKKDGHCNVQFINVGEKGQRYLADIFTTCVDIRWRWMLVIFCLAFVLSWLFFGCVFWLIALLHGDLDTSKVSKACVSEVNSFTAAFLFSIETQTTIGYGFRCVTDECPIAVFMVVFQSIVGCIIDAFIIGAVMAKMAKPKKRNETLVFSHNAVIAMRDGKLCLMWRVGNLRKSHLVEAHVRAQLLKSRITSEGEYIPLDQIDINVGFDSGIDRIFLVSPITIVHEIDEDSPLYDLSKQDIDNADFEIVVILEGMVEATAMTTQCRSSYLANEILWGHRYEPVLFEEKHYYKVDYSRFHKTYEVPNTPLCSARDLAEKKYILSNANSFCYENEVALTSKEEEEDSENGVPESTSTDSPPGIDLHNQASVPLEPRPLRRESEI
KCNK9 inh conf: human KCNK9 inhibitor confirmation. shares compounds with KCNK9 inh. HEK293 KCNK9 cells, FluxOR thallium flux fluorescence. inhibition, % at 10 µM. 4,900 compounds, 43% hits. AID 492992;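 active means thallium signal inhibited by more than 5 SD of the compound-free buffer control wells, on both duplicate plates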
Kir21 sel: mouse Kir2.1 off-target activity of KCNK9 modulators; Kir2.1 cells, FluxOR thallium flux fluorescence; shares compounds with KCNK9 inh; AID 492993; 4,900 compounds, 4% hits; inhibition, % at 10 µM;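 active means thallium signal drop more than 5 SD beyond the mean of the no-compound control wells, seen in both duplicate plates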;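 further: signal is fluorescence rise after thallium addition divided by baseline fluorescence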
KCNK9 uninduced: second counter-screen for KCNK9 modulators: effect in non-induced cells | shares compounds with KCNK9 inh | non-induced KCNK9-HEK293, FluxOR thallium flux | inhibition, % at 10 µM | 4,900 compounds, 40% hits | AID 492997;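 active means thallium signal drop beyond 5 SD of the untreated control mean, on both duplicate plates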
Large screens that a line does not name were inactive (follow-up assays come after a bar, where shown). Rows were chosen to be rich in hits. Some 3.7% of all compounds tested hit in one or more screens of this group.

CCn1c(C(=O)NCCCN2CCc3ccccc3C2)cc2sccc21	none
CCC(C(=O)Nc1cc(F)ccc1F)n1nc(C)c2c(C)n(-c3ccc(C)cc3)nc2c1=O (stereo not drawn)	none
Cc1ccc(CNC(=O)N2CCN(c3ccc(C)cc3)CC2)cc1	none
C/C(CCC(C)C)=N\NS(=O)(=O)c1ccc(C)c([N+](=O)[O-])c1	KCNK9 inh -8.94 | KCNK9 inh conf 63.5% | Kir21 sel inactive | KCNK9 uninduced 41.0%
COc1ccc(N2CCN(c3nc(-c4cccs4)nc4ccccc34)CC2)cc1	KCNK9 inh -14 | KCNK9 inh conf 31% | Kir21 sel inactive | KCNK9 uninduced 28%
CCOC(=O)C1(CCOc2ccccc2)CCN(Cc2ccc(F)c(OC)c2)CC1	none | KCNK9 inh conf inactive | Kir21 sel inactive | KCNK9 uninduced inactive
C/C(=N\NC(=S)NCCc1ccccc1)c1ccc(Cl)cc1	none | KCNK9 inh conf inactive | Kir21 sel inactive | KCNK9 uninduced inactive
CCc1ccc(CN(C)C(=O)c2cc(COc3cc(C)c(Cl)c(C)c3)on2)nc1	none | KCNK9 inh conf inactive | Kir21 sel inactive | KCNK9 uninduced inactive
COc1ccc(NC(=O)[C@@H]2CC=C[C@@H]3CCN(C4CCCCC4)C(=O)[C@@H]32)cc1	none
O=C(CNS(=O)(=O)c1ccc(F)c(Cl)c1)N1CCCC1	none
COc1ccc(-c2csc(NC(=O)c3ccc(C(C)(C)C)cc3)c2C(=O)O)cc1	none | KCNK9 inh conf inactive | Kir21 sel inactive | KCNK9 uninduced inactive
CCOC(=O)c1c(C)[nH]c(C(=O)Cn2c(=O)c3c(ncn3CC)n(Cc3ccccc3)c2=O)c1C	none | KCNK9 inh conf inactive | Kir21 sel inactive | KCNK9 uninduced inactive
COc1ccc(CCC(=O)N2CCN(c3cccc(C)c3C)CC2)cc1	none | KCNK9 inh conf inactive | Kir21 sel inactive | KCNK9 uninduced inactive
Cc1ccc(SC[C@H](C)CN2CC[C@H](C(C)(C)C)CCC2=O)cc1	none
Cc1cc(C)cc(C(=O)NC(CC(N)=O)c2ccc(N3CCC(Cc4ccccc4)CC3)c([N+](=O)[O-])c2)c1 (stereo not drawn)	KCNK9 inh -12.8 | KCNK9 inh conf 53.0% | Kir21 sel inactive | KCNK9 uninduced 36.0%
Cc1cccnc1NC(=O)C1CCN(S(=O)(=O)c2c(C)noc2/C=C/c2ccco2)CC1	none | KCNK9 inh conf inactive | Kir21 sel inactive | KCNK9 uninduced inactive
C(=N\N1CCN(Cc2cccc3ccccc23)CC1)/c1cccs1	none | KCNK9 inh conf inactive | Kir21 sel inactive | KCNK9 uninduced inactive
COc1ccc(CNC2CCSc3ccccc32)cc1OC (stereo not drawn)	none
COc1ccc(N2C(=O)/C(=C\c3ccco3)N=C2SCC(=O)NC(C)C)cc1Cl	KCNK9 inh -12 | KCNK9 inh conf 78% | Kir21 sel inactive | KCNK9 uninduced 36%
Cc1ccc(C(=O)c2ccc([N+](=O)[O-])cc2)cc1C	none
Cc1nn(C(C)C)c(C)c1CN1CCCC(C(=O)c2cccc(OC(C)C)c2)C1 (stereo not drawn)	none | KCNK9 inh conf inactive | Kir21 sel inactive | KCNK9 uninduced inactive
O=C(N/N=C/c1cn(-c2ccccc2)nc1-c1ccc(F)cc1)c1ccc2c(c1)OCO2	KCNK9 inh -10 | KCNK9 inh conf 55% | Kir21 sel inactive | KCNK9 uninduced inactive
CCN(CC)c1ccc(/C=N/OCC(=O)N2CCCc3ccccc32)cc1	none | KCNK9 inh conf inactive | Kir21 sel inactive | KCNK9 uninduced inactive
CCCOc1ccc(C(=O)Nc2ccc(S(=O)(=O)N3C[C@@H]4C[C@@H](C3)c3cccc(=O)n3C4)cc2)cc1	none (no result: KCNQ1 inh, KCNK9 inh, hERG protect, KCNQ1 act, Kir21 block)
CCCCn1nnc(NC(=O)c2ccc(-c3ccccc3[N+](=O)[O-])o2)n1	none
CC(=O)c1cccc(CN2CCCC(C(=O)Nc3ccc(-c4ccco4)cc3)C2)c1 (stereo not drawn)	none
Cc1ccccc1NC(=O)c1cc2c(C)nc3ccccc3c2o1	none
O=S(=O)(Nc1cc(Cl)ccc1N1CCCCC1)c1cccs1	KCNK9 inh -14.9 | KCNK9 inh conf 65.0% | Kir21 sel inactive | KCNK9 uninduced inactive
CC(C)N(Cc1ccccc1)S(=O)(=O)c1cccs1	KCNK9 inh -8.5, KCNK3 inh -11, Kir21 block -4.8 | KCNK9 inh conf 40% | Kir21 sel inactive | KCNK9 uninduced 37%
CCCc1noc2c1C(c1cc(Br)ccc1F)C(C#N)=C(N)N2 (stereo not drawn)	none
COc1cc(/C=C2\SC(=O)N(c3cccc(Cl)c3)C2=O)cc([N+](=O)[O-])c1O	none (no result: KCNQ1 inh, KCNK9 inh, hERG protect, KCNQ1 act, Kir21 block)
Cc1ccccc1C1CC(c2cccs2)Nc2nnnn21 (stereo not drawn)	none
O=C(CN1CCN(c2ccccn2)CC1)N1c2ccccc2Sc2ccc(C(F)(F)F)cc21	none | KCNK9 inh conf inactive | Kir21 sel inactive | KCNK9 uninduced inactive
Cc1ccc(-c2csc(NC(=O)CSC3=NCCS3)n2)cc1	none | KCNK9 inh conf inactive | Kir21 sel inactive | KCNK9 uninduced inactive
O=C1ON=C(c2ccccc2)/C1=C/c1ccc(O)cc1	Kir21 block -6.8 | KCNK9 inh conf inactive | Kir21 sel inactive | KCNK9 uninduced inactive
CN(c1ccc(C(=O)NCCSCc2ccccc2)cc1)S(=O)(=O)c1ccccc1	none | KCNK9 inh conf inactive | Kir21 sel inactive | KCNK9 uninduced inactive
CCOC(=O)COc1ccc(/C=C2/SC(=Nc3ccccc3)N(Cc3cccnc3)C2=O)cc1OC	none | KCNK9 inh conf inactive | Kir21 sel inactive | KCNK9 uninduced inactive
c1cnc2nc(-c3ccc4c(c3)OCO4)cn2c1	none
CCC(c1nnnn1C(C)(C)C)N1CCN(c2cc(Cl)ccc2C)CC1 (stereo not drawn)	KCNK9 inh -9.92, KCNK3 inh -8.88 | KCNK9 inh conf 49.0% | Kir21 sel inactive | KCNK9 uninduced 47.0%
COc1ccc(C2CC(c3cccs3)=NN2c2ccc(C=O)cc2)cc1 (stereo not drawn)	none (no result: KCNK3 inh)
CC1=NN(c2ccccc2)C(=O)C1(C)[N+](=O)[O-] (stereo not drawn)	none
Cc1ccc2[nH]c(C)c(/C=C/c3cc[n+](C)cc3)c2c1	KCNK9 inh -8.1 | KCNK9 inh conf 76% | Kir21 sel 56% | KCNK9 uninduced 75%
Oc1ccc(/C=N/Nc2cc(N3CCCC3)nc(N3CCCC3)n2)cc1	none
C=CCOc1ccc(/C=C2\SC(=S)N(NS(=O)(=O)c3ccc(C)cc3)C2=O)cc1	KCNQ1 act 24 | KCNK9 inh conf inactive | Kir21 sel inactive | KCNK9 uninduced inactive
COC(=O)c1ccc(C(=O)OC)c(NC(=O)COC(=O)CC2CC3CCC2C3)c1 (stereo not drawn)	KCNK9 inh -13, KCNK3 inh -14 | KCNK9 inh conf 50% | Kir21 sel inactive | KCNK9 uninduced 29%
O=C(NCc1cccc(Cl)c1)c1cccnc1	none
COc1cccc(CN2CCN(Cc3cc(OC)c(OC)cc3[N+](=O)[O-])CC2)c1	none | KCNK9 inh conf inactive | Kir21 sel inactive | KCNK9 uninduced inactive
